Source: ChEMBL document CHEMBL1141474, “Cryptolepine analogues containing basic aminoalkyl side-chains at C-11: synthesis, antiplasmodial activity, and cytotoxicity” (Bioorg Med Chem Lett, 2008)

Columns and labels:
HUVEC = assay: Cytotoxicity against HUVEC cells; assay type: cell-based; conditions: Homo sapiens
[1] = Ratio of IC50 for human HUVEC cells to IC50 for Plasmodium falciparum W2; assay type: functional
Summary of the method: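 Ratio of HUVEC (human umbilical vein endothelial cell) cytotoxicity IC50 to in vitro IC50 against the chloroquine-resistant P. falciparum W2 strain.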

Plasmodium falciparum = assay: Antiplasmodial activity against chloroquine-resistant Plasmodium falciparum W2; assay type: functional, organism-based

CC(CN(C)C)Nc1c2ccccc2[n+](C)c2c1[nH]c1ccccc12.[Cl-] (stereo not drawn)
IC50 (HUVEC): 617 nM | Ratio IC50 [1]: 4.7 | IC50 (Plasmodium falciparum): 132 nM

CN(C)CCCNc1c2ccccc2[n+](C)c2c1[nH]c1ccccc12.[Cl-]
IC50 (HUVEC): 155 nM | Ratio IC50 [1]: 5.2 | IC50 (Plasmodium falciparum): 30 nM

C[n+]1c2ccccc2c(NCCCN2CCCCC2)c2[nH]c3ccccc3c21.[Cl-]
IC50 (HUVEC): 1160 nM | Ratio IC50 [1]: 32.3 | IC50 (Plasmodium falciparum): 36 nM

C[n+]1c2ccccc2c(NC2CCNCC2)c2[nH]c3ccccc3c21.[Cl-]
IC50 (HUVEC): 2040 nM | Ratio IC50 [1]: 46.4 | IC50 (Plasmodium falciparum): 44 nM

CCN(CC)CCCNc1c2ccccc2[n+](C)c2c1[nH]c1ccccc12.[Cl-]
IC50 (HUVEC): 114 nM | Ratio IC50 [1]: 3.6 | IC50 (Plasmodium falciparum): 32 nM

CC(C)NCCCNc1c2ccccc2[n+](C)c2c1[nH]c1ccccc12.[Cl-]
IC50 (HUVEC): 794 nM | Ratio IC50 [1]: 36.1 | IC50 (Plasmodium falciparum): 22 nM

CCN(CC)CCNc1c2ccccc2[n+](C)c2c1[nH]c1ccccc12.[Cl-]
IC50 (HUVEC): 674 nM | Ratio IC50 [1]: 8.2 | IC50 (Plasmodium falciparum): 82 nM

C[n+]1c2ccccc2cc2[n-]c3ccccc3c21.Cl [CRYPTOLEPINE HYDROCHLORIDE]
IC50 (HUVEC): 1180 nM | Ratio IC50 [1]: 1.6 | IC50 (Plasmodium falciparum): 755 nM

CN(C)CCNc1c2ccccc2[n+](C)c2c1[nH]c1ccccc12.[Cl-]
IC50 (HUVEC): 161 nM | Ratio IC50 [1]: 3.2 | IC50 (Plasmodium falciparum): 50 nM

CN(C)CC(C)(C)CNc1c2ccccc2[n+](C)c2c1[nH]c1ccccc12.[Cl-]
IC50 (HUVEC): 82 nM | Ratio IC50 [1]: 0.5 | IC50 (Plasmodium falciparum): 184 nM

CCN(CC)CCCC(C)Nc1c2ccccc2[n+](C)c2c1[nH]c1ccccc12.[Cl-] (stereo not drawn)
IC50 (HUVEC): 35 nM | Ratio IC50 [1]: 0.3 | IC50 (Plasmodium falciparum): 127 nM
